According to ChEMBL document CHEMBL4346654 (Eur J Med Chem, 2019):
≈ marks a conversion by molar mass, not a printed value.

Assays:
Format in all cases: functional
Staphylococcus aureus [1] = test: Antibacterial activity against MLS-resistant Staphylococcus aureus PU 32 expressing inducible ermA gene assessed as reduction in microbial growth by CLSI based two-fold broth dilution method
Streptococcus pneumoniae [2] = test: Antibacterial activity against erythromycin-susceptible Streptococcus pneumoniae ATCC49619 assessed as reduction in microbial growth by CLSI based two-fold broth dilution method
Streptococcus pneumoniae [3] = test: Bactericidal activity against erythromycin-susceptible Streptococcus pneumoniae ATCC49619 pretreated followed by subculture in absence of compound measured after 24 hrs
Method in brief: (§1)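 Isolates were identified by 16S rDNA sequencing. MIC was determined by CLSI-recommended two-fold broth dilution. For MBC, samples from 1–8 fold MIC were transferred to culture medium and subcultured for 24 h without antibiotic.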

Haemophilus influenzae [4] = test: Antibacterial activity against azithromycin-susceptible Haemophilus influenzae ATCC 49247 assessed as reduction in microbial growth by CLSI based two-fold broth dilution method
Streptococcus pneumoniae [5] = test: Antibacterial activity against Streptococcus pneumoniae 07P390 expressing constitutive ermB gene assessed as reduction in microbial growth by CLSI based two-fold broth dilution method
Streptococcus pneumoniae [6] = test: Antibacterial activity against penicillin-susceptible Streptococcus pneumoniae PU 09 expressing mef gene assessed as reduction in microbial growth by CLSI based two-fold broth dilution method
Streptococcus pneumoniae [7] = test: Bactericidal activity against penicillin-susceptible Streptococcus pneumoniae PU 09 expressing mef gene pretreated followed by subculture in absence of compound measured after 24 hrs; method in brief: as §1
Streptococcus pneumoniae [8] = test: Selectivity ratio of MBC to MIC for penicillin-susceptible Streptococcus pneumoniae PU 09 expressing mef gene; method in brief: as §1
Streptococcus pneumoniae [9] = test: Bactericidal activity against Streptococcus pneumoniae 07P390 expressing constitutive ermB gene pretreated followed by subculture in absence of compound measured after 24 hrs; method in brief: as §1
Streptococcus pneumoniae [10] = test: Selectivity ratio of MBC to MIC for Streptococcus pneumoniae 07P390 expressing constitutive ermB gene; method in brief: as §1
Haemophilus influenzae [11] = test: Bactericidal activity against azithromycin-susceptible Haemophilus influenzae ATCC 49247 pretreated followed by subculture in absence of compound measured after 24 hrs; method in brief: as §1
Haemophilus influenzae [12] = test: Selectivity ratio of MBC to MIC for azithromycin-susceptible Haemophilus influenzae ATCC 49247; method in brief: as §1
Streptococcus pyogenes [13] = test: Antibacterial activity against MLS-resistant Streptococcus pyogenes 01-968 expressing inducible ermB gene assessed as reduction in microbial growth by CLSI based two-fold broth dilution method
Streptococcus pyogenes [14] = test: Bactericidal activity against MLS-resistant Streptococcus pyogenes 01-968 expressing inducible ermB gene pretreated followed by subculture in absence of compound measured after 24 hrs
Method in brief: (§2)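 MBC assay. Following MIC determination by CLSI standard two-fold broth dilution, samples at 1–8 fold MIC were transferred to fresh culture medium. They were subcultured for 24 h without antibiotic. Isolates were identified by 16S rDNA sequencing. S. aureus ATCC 29213 was used as a control strain.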

Streptococcus pyogenes [15] = test: Selectivity ratio of MBC to MIC for MLS-resistant Streptococcus pyogenes 01-968 expressing inducible ermB gene
Method in brief: (§3)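 MBC/MIC ratio. MIC was measured by CLSI standard two-fold broth dilution. MBC was measured by transferring samples at 1–8 fold MIC to culture medium and subculturing for 24 h without antibiotic. Isolates were identified by 16S rDNA sequencing.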

Staphylococcus aureus [16] = test: Bactericidal activity against MLS/methicillin-resistant Staphylococcus aureus PU 32 expressing inducible ermA gene pretreated followed by subculture in absence of compound measured after 24 hrs; method in brief: as §2
Staphylococcus aureus [17] = test: Selectivity ratio of MBC to MIC for MLS/methicillin-resistant Staphylococcus aureus PU 32 expressing inducible ermA gene; method in brief: as §3
Staphylococcus aureus [18] = test: Antibacterial activity against MLS-resistant Staphylococcus aureus PU 20 expressing constitutive ermC gene assessed as reduction in microbial growth by CLSI based two-fold broth dilution method
Staphylococcus aureus [19] = test: Bactericidal activity against MLS-resistant Staphylococcus aureus PU 20 expressing constitutive ermC gene pretreated followed by subculture in absence of compound measured after 24 hrs; method in brief: as §2
Streptococcus pyogenes [20] = test: Antibacterial activity against MLS-resistant Streptococcus pyogenes 12-206 expressing constitutive ermA gene assessed as reduction in microbial growth by CLSI based two-fold broth dilution method
Streptococcus pyogenes [21] = test: Bactericidal activity against MLS-resistant Streptococcus pyogenes 12-206 expressing constitutive ermA gene pretreated followed by subculture in absence of compound measured after 24 hrs; method in brief: as §2
Streptococcus pyogenes [22] = test: Selectivity ratio of MBC to MIC for MLS-resistant Streptococcus pyogenes 12-206 expressing constitutive ermA gene; method in brief: as §3
Streptococcus pyogenes [23] = test: Antibacterial activity against Streptococcus pyogenes 12-207 expressing mef gene assessed as reduction in microbial growth by CLSI based two-fold broth dilution method
Streptococcus pyogenes [24] = test: Bactericidal activity against Streptococcus pyogenes 12-207 expressing mef gene pretreated followed by subculture in absence of compound measured after 24 hrs; method in brief: as §1
Streptococcus pyogenes [25] = test: Selectivity ratio of MBC to MIC for Streptococcus pyogenes 12-207 expressing mef gene; method in brief: as §1
Moraxella catarrhalis [26] = test: Antibacterial activity against erythromycin-susceptible Moraxella catarrhalis 13L332 assessed as reduction in microbial growth by CLSI based two-fold broth dilution method
Moraxella catarrhalis [27] = test: Bactericidal activity against erythromycin-susceptible Moraxella catarrhalis 13L332 pretreated followed by subculture in absence of compound measured after 24 hrs; method in brief: as §1
Moraxella catarrhalis [28] = test: Selectivity ratio of MBC to MIC for erythromycin-susceptible Moraxella catarrhalis 13L332; method in brief: as §1

SMILES	MIC (Staphylococcus aureus [1])	MIC (Streptococcus pneumoniae [2])	MBC (Streptococcus pneumoniae [3])	MIC (Haemophilus influenzae [4])	MIC (Streptococcus pneumoniae [5])	MIC (Streptococcus pneumoniae [6])	MBC (Streptococcus pneumoniae [7])	Selectivity ratio (Streptococcus pneumoniae [8])	MBC (Streptococcus pneumoniae [9])	Selectivity ratio (Streptococcus pneumoniae [10])	MBC (Haemophilus influenzae [11])	MIC (Streptococcus pyogenes [13])	MBC (Streptococcus pyogenes [14])	Selectivity ratio (Streptococcus pyogenes [15])	MBC (Staphylococcus aureus [16])	Selectivity ratio (Staphylococcus aureus [17])	MIC (Staphylococcus aureus [18])	MBC (Staphylococcus aureus [19])	MBC (Streptococcus pyogenes [21])	MBC (Streptococcus pyogenes [24])	also measured
CC[C@H]1OC(=O)[C@@](C)(F)C(=O)[C@H](C)[C@@H](O[C@@H]2O[C@H](C)C[C@H](N(C)C)[C@H]2O)[C@](C)(OC)C[C@@H](C)/C(=N\OCC#Cc2ccc3c(c2)c(=O)c(C(=O)NC)cn3C2CC2)[C@H](C)[C@H]2OC(=O)O[C@@]21C	1 µg/mL	≤ 0.008 µg/mL	≤ 0.008 µg/mL	64 µg/mL	0.25 µg/mL	0.5 µg/mL	0.5 µg/mL (≈ 0.541 µM)	1	> 2 µg/mL	>8	256 µg/mL (≈ 277 µM)	≤ 0.002 µg/mL	> 0.016 µg/mL	>8	> 8 µg/mL	>8	128 µg/mL	> 256 µg/mL	> 4 µg/mL	1 µg/mL (≈ 1.08 µM)	Selectivity ratio (Haemophilus influenzae [12]): 4; MIC (Streptococcus pyogenes [20]): 0.5 µg/mL; Selectivity ratio (Streptococcus pyogenes [22]): >8; MIC (Streptococcus pyogenes [23]): 0.25 µg/mL; Selectivity ratio (Streptococcus pyogenes [25]): 4; MIC (Moraxella catarrhalis [26]): 4 µg/mL; MBC (Moraxella catarrhalis [27]): > 32 µg/mL; Selectivity ratio (Moraxella catarrhalis [28]): >8
O=C(O)c1cn(C2CC2)c2cc(N3CCNCC3)c(F)cc2c1=O [CIPROFLOXACIN]	–	–	2 µg/mL (≈ 6.04 µM)	–	–	–	4 µg/mL (≈ 12.1 µM)	–	4 µg/mL (≈ 12.1 µM)	–	0.004 to 0.008 µg/mL (≈ 0.0121 to 0.0241 µM)	–	0.5 to 2 µg/mL (≈ 1.51 to 6.04 µM)	–	> 256 µg/mL	–	–	> 256 µg/mL	> 1 µg/mL	2 µg/mL (≈ 6.04 µM)	–
CC[C@H]1OC(=O)[C@@](C)(F)C(=O)[C@H](C)[C@@H](O[C@@H]2O[C@H](C)C[C@H](N(C)C)[C@H]2O)[C@](C)(OC)C[C@@H](C)/C(=N\OCC#Cc2ccc3c(c2)c(=O)c(C(N)=O)cn3C2CC2)[C@H](C)[C@H]2OC(=O)O[C@@]21C	1 µg/mL	≤ 0.008 µg/mL	≤ 0.008 µg/mL	32 µg/mL	0.25 µg/mL	0.25 µg/mL	0.5 µg/mL (≈ 0.549 µM)	2	> 2 µg/mL	>8	128 µg/mL (≈ 140 µM)	≤ 0.002 µg/mL	> 0.016 µg/mL	>8	8 µg/mL (≈ 8.78 µM)	8	128 µg/mL	> 256 µg/mL	> 8 µg/mL	2 µg/mL (≈ 2.2 µM)	Selectivity ratio (Haemophilus influenzae [12]): 4; MIC (Streptococcus pyogenes [20]): 1 µg/mL; Selectivity ratio (Streptococcus pyogenes [22]): >8; MIC (Streptococcus pyogenes [23]): 0.25 µg/mL; Selectivity ratio (Streptococcus pyogenes [25]): 8; MIC (Moraxella catarrhalis [26]): 4 µg/mL; MBC (Moraxella catarrhalis [27]): > 32 µg/mL; Selectivity ratio (Moraxella catarrhalis [28]): >8
CC[C@H]1OC(=O)[C@@](C)(F)C(=O)[C@H](C)[C@@H](O[C@@H]2O[C@H](C)C[C@H](N(C)C)[C@H]2O)[C@](C)(OC/C=C/c2ccc3c(c2)c(=O)c(C(=O)NC)cn3CC)C[C@@H](C)/C(=N\OC)[C@H](C)[C@H]2OC(=O)O[C@@]21C	0.25 µg/mL	≤ 0.008 µg/mL	≤ 0.008 µg/mL	256 µg/mL	0.031 µg/mL	0.5 µg/mL	1 µg/mL (≈ 1.09 µM)	2	> 0.25 µg/mL	>8	> 256 µg/mL	≤ 0.002 µg/mL	0.008 µg/mL (≈ 0.00874 µM)	>=4	> 2 µg/mL	>8	> 256 µg/mL	–	> 0.016 µg/mL	0.25 µg/mL (≈ 0.273 µM)	MIC (Streptococcus pyogenes [20]): ≤ 0.002 µg/mL; Selectivity ratio (Streptococcus pyogenes [22]): >8; MIC (Streptococcus pyogenes [23]): 0.062 µg/mL; Selectivity ratio (Streptococcus pyogenes [25]): 4; MIC (Moraxella catarrhalis [26]): 0.5 µg/mL; MBC (Moraxella catarrhalis [27]): 4 µg/mL (≈ 4.37 µM); Selectivity ratio (Moraxella catarrhalis [28]): 8
